Assay results published in ChEMBL document CHEMBL1135823, “Discovery and SAR of a novel selective and orally bioavailable nonpeptide classical competitive inhibitor class of protein-tyrosine phosphatase 1B” (J Med Chem, 2002).

Experiments:
[1] = target: T1, Tyrosine-protein phosphatase non-receptor type 1 (Homo sapiens, UniProt P18031); assay: Inhibitory effect against recombinant human protein-tyrosine phosphatase 1B (PTP1B), using p-nitrophenyl phosphate substrate at pH 5.5.
T1 sequence (P18031 whole entry): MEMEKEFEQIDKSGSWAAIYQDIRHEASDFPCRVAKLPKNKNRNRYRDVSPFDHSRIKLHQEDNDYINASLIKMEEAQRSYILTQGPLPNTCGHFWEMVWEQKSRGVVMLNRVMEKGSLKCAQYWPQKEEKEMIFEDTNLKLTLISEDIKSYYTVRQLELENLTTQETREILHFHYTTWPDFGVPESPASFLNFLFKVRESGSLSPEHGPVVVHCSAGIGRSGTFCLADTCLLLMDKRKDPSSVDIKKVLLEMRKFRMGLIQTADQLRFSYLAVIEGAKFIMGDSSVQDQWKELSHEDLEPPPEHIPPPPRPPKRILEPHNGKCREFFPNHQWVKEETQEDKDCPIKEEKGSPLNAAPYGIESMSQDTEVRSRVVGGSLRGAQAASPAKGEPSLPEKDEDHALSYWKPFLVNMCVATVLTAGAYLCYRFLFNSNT

[2] = target: T1, Tyrosine-protein phosphatase non-receptor type 1; assay: Inhibition of human recombinant Protein-tyrosine phosphatase 1B.
Procedure, shortened: (§1)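 Enzyme is a soluble recombinant human PTP1B (residues 1–321). Ki is measured at pH 5.5 with p-nitrophenyl phosphate (pNPP) as substrate.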

[3] = target: T2, Tyrosine-protein phosphatase non-receptor type 2 (Homo sapiens, UniProt P17706); assay: Inhibition of T cell protein tyrosine phosphatase (TC-PTP) at pH 7.0; type: single protein
T2 sequence (P17706 whole entry): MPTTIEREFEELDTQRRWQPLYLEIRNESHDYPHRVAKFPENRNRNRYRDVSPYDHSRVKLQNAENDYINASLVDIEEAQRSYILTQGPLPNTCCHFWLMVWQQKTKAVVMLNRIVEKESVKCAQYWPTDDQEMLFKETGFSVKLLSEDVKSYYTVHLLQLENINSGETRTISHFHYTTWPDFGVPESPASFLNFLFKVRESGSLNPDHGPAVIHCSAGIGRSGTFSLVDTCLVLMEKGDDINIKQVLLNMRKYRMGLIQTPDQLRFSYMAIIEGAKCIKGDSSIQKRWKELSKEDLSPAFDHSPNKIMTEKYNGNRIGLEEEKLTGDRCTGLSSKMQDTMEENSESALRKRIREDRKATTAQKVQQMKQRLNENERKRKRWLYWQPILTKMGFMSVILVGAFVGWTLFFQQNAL
Procedure, shortened: (§2)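 Ki from a pNPP hydrolysis assay with recombinant TC-PTP, run at pH 7.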

[4] = target: Receptor-type tyrosine-protein phosphatase F (Homo sapiens, UniProt P10586); assay: Inhibitory effect against protein-tyrosine phosphatase Lar, using p-nitrophenyl phosphate as substrate at pH 5.5.
Chain of Receptor-type tyrosine-protein phosphatase F (P10586 whole entry): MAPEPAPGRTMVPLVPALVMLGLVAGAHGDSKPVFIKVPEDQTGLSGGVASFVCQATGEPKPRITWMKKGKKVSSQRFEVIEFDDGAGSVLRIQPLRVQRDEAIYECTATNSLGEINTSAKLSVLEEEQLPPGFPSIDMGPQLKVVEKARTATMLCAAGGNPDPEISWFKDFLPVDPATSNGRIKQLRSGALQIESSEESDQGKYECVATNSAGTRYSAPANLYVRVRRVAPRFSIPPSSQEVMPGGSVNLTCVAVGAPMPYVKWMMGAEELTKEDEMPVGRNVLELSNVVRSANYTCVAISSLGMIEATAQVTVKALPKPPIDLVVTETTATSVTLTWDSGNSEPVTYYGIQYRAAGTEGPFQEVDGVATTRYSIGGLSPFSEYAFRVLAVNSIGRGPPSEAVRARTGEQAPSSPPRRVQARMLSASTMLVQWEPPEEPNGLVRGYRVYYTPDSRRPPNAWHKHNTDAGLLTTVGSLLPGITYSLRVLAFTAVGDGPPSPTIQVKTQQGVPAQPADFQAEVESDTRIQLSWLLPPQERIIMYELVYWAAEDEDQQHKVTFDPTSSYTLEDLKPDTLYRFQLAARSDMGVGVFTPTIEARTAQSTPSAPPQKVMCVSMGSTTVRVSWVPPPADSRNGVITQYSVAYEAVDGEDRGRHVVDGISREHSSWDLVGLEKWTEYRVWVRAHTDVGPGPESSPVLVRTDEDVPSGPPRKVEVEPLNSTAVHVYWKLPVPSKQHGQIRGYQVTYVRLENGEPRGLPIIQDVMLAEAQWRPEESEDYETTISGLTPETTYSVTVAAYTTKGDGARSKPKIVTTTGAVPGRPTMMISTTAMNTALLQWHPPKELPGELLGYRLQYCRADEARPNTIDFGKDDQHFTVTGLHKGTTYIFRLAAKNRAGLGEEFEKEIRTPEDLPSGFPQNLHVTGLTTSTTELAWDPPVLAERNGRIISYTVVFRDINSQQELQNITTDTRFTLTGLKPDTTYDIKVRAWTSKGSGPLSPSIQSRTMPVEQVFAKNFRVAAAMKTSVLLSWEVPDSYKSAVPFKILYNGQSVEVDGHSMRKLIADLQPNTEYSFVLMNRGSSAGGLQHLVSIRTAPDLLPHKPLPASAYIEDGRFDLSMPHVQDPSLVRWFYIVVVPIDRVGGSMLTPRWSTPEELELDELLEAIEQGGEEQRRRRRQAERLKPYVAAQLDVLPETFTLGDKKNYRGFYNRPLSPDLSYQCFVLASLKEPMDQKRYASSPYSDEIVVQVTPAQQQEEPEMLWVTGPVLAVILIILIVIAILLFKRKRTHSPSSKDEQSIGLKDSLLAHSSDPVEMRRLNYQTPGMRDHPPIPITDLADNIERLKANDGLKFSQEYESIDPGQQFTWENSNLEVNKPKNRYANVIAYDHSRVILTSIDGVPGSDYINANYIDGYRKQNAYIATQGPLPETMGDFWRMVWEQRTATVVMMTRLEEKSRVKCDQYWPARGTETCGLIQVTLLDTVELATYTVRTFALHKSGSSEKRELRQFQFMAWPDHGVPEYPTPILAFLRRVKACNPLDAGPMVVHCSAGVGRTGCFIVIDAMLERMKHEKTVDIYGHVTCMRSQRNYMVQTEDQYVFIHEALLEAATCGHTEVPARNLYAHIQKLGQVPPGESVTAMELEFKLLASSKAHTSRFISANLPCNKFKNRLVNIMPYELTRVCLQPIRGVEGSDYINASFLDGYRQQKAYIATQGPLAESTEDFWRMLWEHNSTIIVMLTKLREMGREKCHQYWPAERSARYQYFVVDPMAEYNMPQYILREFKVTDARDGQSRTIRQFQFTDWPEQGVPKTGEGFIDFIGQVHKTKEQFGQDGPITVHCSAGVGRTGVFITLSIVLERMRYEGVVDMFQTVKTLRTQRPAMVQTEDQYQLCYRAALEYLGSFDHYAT

[5] = target: Receptor-type tyrosine-protein phosphatase alpha (Homo sapiens, UniProt P18433); assay: Inhibitory effect against human protein-tyrosine phosphatase alpha (PTPalpha), using p-nitrophenyl phosphate substrate at pH 5.5.
Chain of Receptor-type tyrosine-protein phosphatase alpha (P18433 whole entry): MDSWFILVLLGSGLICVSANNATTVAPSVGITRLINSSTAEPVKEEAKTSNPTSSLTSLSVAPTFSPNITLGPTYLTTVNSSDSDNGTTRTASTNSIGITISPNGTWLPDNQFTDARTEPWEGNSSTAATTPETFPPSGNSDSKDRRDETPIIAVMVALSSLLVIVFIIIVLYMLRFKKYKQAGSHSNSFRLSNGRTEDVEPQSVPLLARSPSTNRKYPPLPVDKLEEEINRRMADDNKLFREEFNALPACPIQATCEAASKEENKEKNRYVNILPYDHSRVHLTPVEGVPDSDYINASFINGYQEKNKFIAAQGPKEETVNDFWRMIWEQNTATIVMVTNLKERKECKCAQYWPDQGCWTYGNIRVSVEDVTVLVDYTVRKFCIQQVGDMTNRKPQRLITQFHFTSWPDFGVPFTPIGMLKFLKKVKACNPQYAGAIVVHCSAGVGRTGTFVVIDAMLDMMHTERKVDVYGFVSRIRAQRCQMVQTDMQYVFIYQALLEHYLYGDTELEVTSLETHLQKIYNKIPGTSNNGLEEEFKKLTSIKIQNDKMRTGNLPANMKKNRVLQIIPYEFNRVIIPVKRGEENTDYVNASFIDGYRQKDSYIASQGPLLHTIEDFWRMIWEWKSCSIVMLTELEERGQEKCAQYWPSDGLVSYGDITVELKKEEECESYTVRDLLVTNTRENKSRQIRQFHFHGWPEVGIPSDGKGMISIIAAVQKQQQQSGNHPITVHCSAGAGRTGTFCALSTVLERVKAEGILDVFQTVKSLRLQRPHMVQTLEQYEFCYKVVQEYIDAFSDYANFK
Procedure, shortened: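 Ki from pNPP hydrolysis assays at pH 5.5 with recombinant PTPα or LAR.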

[6] = target: T1, Tyrosine-protein phosphatase non-receptor type 1; assay: Inhibitory effect against recombinant human PTP1B (Protein Tyrosine phosphatase 1B) using p-nitrophenyl phosphate substrate at pH 5.5; procedure, shortened: as §1
[7] = Oral bioavailability; type: ADME, organism-based; details: eutheria, in vivo, read-out: f (po)
[8] = Pharmacokinetic Parameter t1/2 was reported for Protein Tyrosine Phosphatase 1B; type: ADME, organism-based; details: in vivo
[9] = Pharmacokinetic Parameter clearance was reported for Protein Tyrosine Phosphatase 1B; type: ADME, organism-based; details: in vivo
[10] = target: T2, Tyrosine-protein phosphatase non-receptor type 2; assay: Inhibitory effect against inhibitory effect against T cell protein tyrosine phosphatase (TC-PTP) using p-nitrophenyl phosphate as substrate at pH 7.0; procedure, shortened: as §2
[11] = target: T1, Tyrosine-protein phosphatase non-receptor type 1; assay: Inhibitory effect against recombinant human Protein-tyrosine phosphatase 1B (PTP1B) using p-nitrophenyl phosphate substrate at pH 5.5;ND is not determined; procedure, shortened: as §1
[12] = Pharmacokinetic Parameter Vss was reported for Protein Tyrosine Phosphatase 1B; type: ADME, organism-based; details: in vivo; read-out: Vss
[13] = Pharmacokinetic Parameter half life was reported for Protein Tyrosine Phosphatase 1B; type: ADME, organism-based; details: in vivo

SMILES	Ki [1] [µM]	Ki [2] [µM]	Ki [4] [µM]	Ki [5] [µM]	also measured
CN1CCc2c(sc(NC(=O)C(=O)O)c2C(=O)O)C1	1	11	–	–	Ki [3]: 22 µM
O=C(O)C(=O)Nc1sc2c(c1C(=O)O)CCN(Cc1ccc3ccccc3n1)C2	1.8	29	–	–	–
O=C(O)C(=O)Nc1sc2c(c1C(=O)O)CCN(CCc1ccccn1)C2	–	12	–	–	Ki [3]: 19 µM
O=C(O)C(=O)Nc1cc(-c2ccccc2)sc1C(=O)O	13	–	90	250	–
COc1cccc(CN2CCc3c(sc(NC(=O)C(=O)O)c3C(=O)O)C2)c1	0.7	8.3	–	–	–
O=C1CCc2c(sc(NC(=O)C(=O)O)c2C(=O)O)C1	1.3	–	–	52	–
O=C(O)C(=O)Nc1sc2c(c1C(=O)O)CCN(CCC(c1ccccc1)c1ccccc1)C2	–	5.9	–	–	–
O=C(O)C(=O)Nc1sc2c(c1C(=O)O)CCCCC2	12	–	400	320	–
O=C(O)C(=O)Nc1sc2c(c1C(=O)O)CCCC2	–	–	410	290	–
O=C(O)C(=O)Nc1sc2c(c1C(=O)O)CCN(Cc1ccncc1)C2	1.1	12	–	–	–
O=C(O)COc1ccc(-c2cc(NC(=O)C(=O)O)c(C(=O)O)s2)cc1	2.5	–	50	200	–
O=C(O)C(=O)Nc1sc2c(c1C(=O)O)CCN(Cc1ccccn1)C2	1	23	–	–	Ki [3]: 48 µM
O=C(O)C(=O)Nc1cnccc1C(=O)O	160	–	> 2000	1000	–
O=C(O)C(=O)Nc1sc2c(c1C(=O)O)CCN(CCc1ccc(OCc3ccccc3)cc1)C2	–	15	–	–	Ki [3]: 10 µM
O=C(O)C(=O)Nc1cc(-c2ccsc2)sc1C(=O)O	11	–	90	200	–
O=C(O)C(=O)Nc1cc(-c2ccc(Oc3ccccc3)cc2)sc1C(=O)O	26	–	–	93	–
Cc1cccc(C(=O)O)c1NC(=O)C(=O)O	–	–	> 2000	> 2000	Ki [6]: 1100 µM
O=C(O)C(=O)Nc1sc2c(c1C(=O)O)CCOC2	–	–	–	170	bioavailability [7]: 85%; half-life [8]: 1.3 h; clearance [9]: 17 mL/min/kg
O=C(O)C(=O)Nc1sc2c(c1C(=O)O)CCN(Cc1ccccc1)C2	1	14	–	–	Ki [3]: 24 µM
O=C(O)C(=O)Nc1sc2c(c1C(=O)O)CCN(Cc1ccc3ccccc3c1)C2	–	42	–	–	Ki [10]: 34 µM
COc1cccc(-c2cc(NC(=O)C(=O)O)c(C(=O)O)s2)c1	12	–	–	530	–
O=C(O)C(=O)Nc1cscc1C(=O)O	–	–	–	–	Ki [11]: 75 µM
O=C(O)C(=O)Nc1ccccc1C(=O)O	–	–	> 2000	870	–
O=C(O)C(=O)Nc1sc2c(c1C(=O)O)CCN(CCc1cccc3ccccc13)C2	–	11	–	–	Ki [3]: 11 µM
O=C(O)C(=O)Nc1sc2c(c1C(=O)O)CCN(CCc1ccc(-c3ccccc3)cc1)C2	–	8	–	–	Ki [3]: 12 µM
O=C(O)C(=O)Nc1sc2c(c1C(=O)O)CCC(O)C2 (stereo not drawn)	2	–	–	215	–
O=C(O)C(=O)Nc1sc2c(c1C(=O)O)CCNC2	0.29	4.7	–	–	bioavailability [7]: 56%; Vd [12]: 0.9 L/kg; clearance [9]: 6.4 mL/min/kg; half-life [13]: 2.8 h; Ki [3]: 9.4 µM
O=C(O)C(=O)Nc1sc2c(c1C(=O)O)CC[S+]([O-])C2 (stereo not drawn)	5.1	–	–	363	–

SMILES	Ki [1] [µM]	Ki [2] [µM]	Ki [4] [µM]	Ki [5] [µM]	also measured
O=C(O)C(=O)Nc1sc2c(c1C(=O)O)CCSC2	8.3	–	–	100	–
O=C(O)C(=O)Nc1sc2c(c1C(=O)O)CCC2	12	–	900	340	–
COc1cc(OC)cc(-c2cc(NC(=O)C(=O)O)c(C(=O)O)s2)c1	8	–	–	1790	–
Nc1cccc(-c2cc(NC(=O)C(=O)O)c(C(=O)O)s2)c1	6.1	–	113	250	–
O=C(O)C(=O)Nc1cc(-c2ccc(Cl)cc2)sc1C(=O)O	10	–	160	100	–
O=C(O)C(=O)Nc1sc2c(c1C(=O)O)CCN(Cc1cccnc1)C2	0.9	12	–	–	–
Cc1csc(C(=O)O)c1NC(=O)C(=O)O	2000	–	2000	> 2000	–
O=C(O)C(=O)Nc1cc(-c2cccc([N+](=O)[O-])c2)sc1C(=O)O	4.7	–	165	700	–
CC(C)Cc1ccc(-c2cc(NC(=O)C(=O)O)c(C(=O)O)s2)cc1	13	–	50	100	–
O=C(O)C(=O)Nc1ccsc1C(=O)O	37	–	2000	> 2000	–
COc1ccc(-c2cc(NC(=O)C(=O)O)c(C(=O)O)s2)cc1	9	–	–	150	–
O=C(O)C(=O)Nc1ccc(I)cc1C(=O)O	–	–	420	89	Ki [6]: 14 µM
CN(C(=O)C(=O)O)c1ccccc1C(=O)O	1100	–	> 2000	> 2000	–
Cc1cccc(NC(=O)C(=O)O)c1C(=O)O	1700	–	> 2000	> 2000	–
O=C(O)C(=O)Nc1cc(-c2ccc(O)cc2)sc1C(=O)O	4.5	–	–	210	–
O=C(O)C(=O)Nc1ccc2cc[nH]c2c1C(=O)O	18	–	550	800	–
O=C(O)C(=O)Nc1sc2c(c1C(=O)O)CCN(CCc1ccsc1)C2	–	9	–	–	Ki [3]: 12 µM
O=C(O)C(=O)Nc1cc2[nH]ccc2cc1C(=O)O	8	–	450	180	–
O=C(O)C(=O)Nc1sc2c(c1C(=O)O)CCN(CCc1ccncc1)C2	–	8.7	–	–	Ki [3]: 13 µM
O=C(O)C(=O)Nc1sccc1C(=O)O	108	–	> 2000	–	–
O=C(O)C(=O)Nc1sc2c(c1C(=O)O)CCS(=O)(=O)C2	6.1	–	–	322	–
O=C(O)C(=O)Nc1cc(-c2ccc(OCc3ccccc3)cc2)sc1C(=O)O	16	–	–	65	–
O=C(O)C(=O)Nc1sc2c(c1C(=O)O)CCN(CCc1ccccc1OCc1ccccc1)C2	–	16	–	–	Ki [3]: 17 µM
O=C(O)C(=O)Nc1ccc(-c2ccccc2)cc1C(=O)O	14	–	700	280	–
COc1ccc(-c2cc(NC(=O)C(=O)O)c(C(=O)O)s2)cc1OC	25	–	–	980	–
O=C(O)C(=O)Nc1cc(-c2ccc(F)cc2)sc1C(=O)O	8	–	110	210	–
O=C(O)C(=O)Nc1sc2c(c1C(=O)O)CCN(CCCc1ccccc1)C2	–	7.3	–	–	Ki [3]: 12 µM
